# Measurements gathered from unrelated publications.
SMILES,target or system,assay,test system,conditions,endpoint,value
CC(C)=CCC/C(C)=C/COc1cc(O)cc(O)c1C(=O)c1ccccc1,,"DPPH scavenging, absorbance",,30 min,IC50,2330 µM
CCCCCCCCCOc1ccc2[nH]cc(CCN)c2c1,FaDu,cell growth or viability,,72 h,IC50,7.3 µM
CC(Cc1ccc(O)cc1)NCC(O)c1cc(O)cc(O)c1 (stereo not drawn),THP-1,"TNF-α release, inhibitor",,"17 h, LPS-stimulated",IC50,0.12 µM
O=C(NCc1ccc(Cl)cc1)C1CC1c1ccccc1 (stereo not drawn),Chikungunya virus,"viral replication, luciferase",BHK-21,16 h,IC50,> 100 µM
COc1ccc(O)c(C(C)(C)C)c1,,"DPPH scavenging, absorbance",,,IC50,10.1 µg/mL
O=C(Nc1ncc([N+](=O)[O-])s1)c1cccnc1,Chikungunya virus,"viral replication, luciferase",BHK-21,16 h,IC50,> 100 µM
O=C(O)c1cn(C2CC2)c2cc(N3CCNCC3)c(F)cc2c1=O,Haemophilus influenzae,microbial growth,,,MIC,> 4 µg/mL
COc1c2ccoc2cc2oc(=O)ccc12,HEp-2,"cell growth or viability, WST-1",,48 h,IC50,23.4 µM
COc1c(N2C[C@@H]3CCCN[C@@H]3C2)c(F)cc2c(=O)c(C(=O)O)cn(C3CC3)c12,Haemophilus influenzae,microbial growth,,,MIC,> 4 µg/mL
O=c1c(O[C@@H]2O[C@H](CO)[C@H](O)[C@H](O)[C@H]2O)c(-c2ccc(O)c(O)c2)oc2cc(O)cc(O)c12,,"DPPH scavenging, absorbance",,30 min,IC50,142 µM
COc1c(N2CCNC(C)C2)c(F)cc2c(=O)c(C(=O)O)cn(C3CC3)c12 (stereo not drawn),Haemophilus influenzae,microbial growth,,,MIC,> 4 µg/mL
O=c1[nH]cnc2c1nnn2-c1cccc(Cl)c1,Chikungunya virus,"viral replication, luciferase",BHK-21,16 h,IC50,> 100 µM
